Fewer inactive variants are shown than the library holds.
B1: tRNA (parent)
chain: GUUCCGUUGGCGUAAUGGUAACGCGUCUCCCUCCUAAGGAGAAGACUGCGGGUUCGAGUCCCGUACGGAACG

Variants of: B1
Experiment: yeast fitness relative to wild type (ratio to wild type); higher = fitter; tRNA-Arg(CCU), competitive growth, 37 C, YPD
How it was run: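 Start and end populations of a pooled competition were compared by 100-nucleotide paired-end sequencing of gene amplicons. The Saccharomyces cerevisiae strains carried tRNA-Arg(CCU) gene variants at the native genomic locus, synthesised with a 3% per-site mutation rate at 69 sites, and competed in YPD at 37°C for 24 hours in six parallel replicates. Darwinian fitness relative to wild type was based on the change in genotype frequencies. Genotypes required ≥ 100 starting reads, and estimates < 0.5 were set to 0.5.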

Row | Variant | yeast fitness
1 | GUUCCGUGGCCGUAAUGGUAACGCGUCUCCCUCCUAAGGCGAAGACUGCGGGUUCGAGUCCCGUACGGAACG [U8G G10C A40C] | ≤ 0.5
2 | GUUCCGUUAGCGUAUUGGUAACGCGUCUCCGUCCUAAGGAGAAGACUGCGGGAUUGCGUGCCGUACCGAACG [G9A A15U C31G U53A C55U A57C C60G G67C] | ≤ 0.5
3 | GUUCCGUUAGAGUAAUGGUAACGCGUCUCCCUCCCAAGGAGAAGACUGCCGGUUCGAGUCCCGUACGGAACG [G9A C11A U35C G50C] | ≤ 0.5
4 | GUUCCGUGGGCGUAAUGCUAACGCGUCUCCCUCCUAGGGGGAAGACUGCGGGUUCGAGUCCCGUACGGAACG [U8G G18C A37G A40G] | 0.546
5 | GUUCCGUUAGCGUAAUGGUAACGCGUCUCCCUCCUAAGGAGAAGACUGCGGGUUCGAGUCCCGUUCGGAACG [G9A A65U] | 0.93
6 | GUUCCGUGGGCGUAAUGGUAACGCGUCUCCCUCCUAAGGAAAAGACUGCGGGUUCGAGUGCCGUACGGAACG [U8G G41A C60G] | ≤ 0.5
7 | GUUCCGUUAGCGUACUGGUAACGCGUCUCCCUCCUAAGGAGAAGACUGCGGGUUCGACUCCCGUACGGAACG [G9A A15C G58C] | 0.581
8 | GUUCCGUUAGGGUAAUGGUAAUGCGUCUCCCUCCUAAGGGGGAGACUGCGGGUUCGAGUCCCGUACGGAACG [G9A C11G C22U A40G A42G] | ≤ 0.5
9 | GUUCCGUGGCCGUAAUGGUGACGCGUCUCCCUCCUAAGGAGAAGACUGCGGGUUCGAAUCCCGUACGGAACG [U8G G10C A20G G58A] | ≤ 0.5
10 | GUUCCGUUAGCGUAAUGGUAACGCGUCUCCCUCCUUAGGAGAAGAUUGCGGGUUCGAGUCCCGUACGGAACG [G9A A36U C46U] | ≤ 0.5
11 | GUUCCGUUAGUGUAAUGGUAACGCGUCUUCCUCCUAAGGAGAAGACUGCGGGUUCGAGUCCCGUUCGGAACG [G9A C11U C29U A65U] | ≤ 0.5
12 | GUUCCGUUAGCGUAAUGGUGACGCGUCUCUCUCCUAAGGAGAAGACUGCGGGUUCGAGUCCCGUACGGAACG [G9A A20G C30U] | 0.71
13 | GUUCCGUGGGCGUAAUGGUAACGCGUCUCCCUCCUAAGGAGAAGACUAGGGGUUCGAGUCCCGUACGGAACG [U8G G48A C49G] | ≤ 0.5
14 | GUUCCGUUAGCGUAAUGGUAACGCGUCUCCCUCCUAAGGAGUAGACUGCGGGUUCGAGACCCGUACCGAACG [G9A A42U U59A G67C] | ≤ 0.5
15 | GUUCCGUGGGCGUAAUAGUAACGCGUCUCCAUCCUAAGGAGAAGACUGCGGGUUCGAGUCCCGUAUGGAACG [U8G G17A C31A C66U] | ≤ 0.5
16 | GUUCCGUUAGGGUAAUGGCGACGCGUCUCCCUCCUAAGGAGAAGACUGCGGGUUCAAGUGCCGUACGGAACG [G9A C11G U19C A20G G56A C60G] | ≤ 0.5
17 | GUUCCGUUAGCGUAAUGGUCACGCGUCUCCCUCCUAAGGAGAAGACUGCGGGUUCGAGUCCCGUACGGAACG [G9A A20C] | 0.871
18 | GUUCCGUGGGCGUAAUAGUAACGGGUCUCCCUCCUAAGGAGAAGACUGCGGGUUCGAGUCCCGUACGGAACG [U8G G17A C24G] | ≤ 0.5
19 | GUUCCGUUAGCGUAAUGGUAACGCGUCUCCCUCCUAAGGGGAAGACUGCGGGUUCGAGUCCCGUACGGAACG [G9A A40G] | 0.918

Row | Variant | yeast fitness
20 | GUUCCGUUAGCGUAAUGGUAACGCGUCUCCCUCCUAAGGCGAAGACUGCGGGUUCGAGUCCCGUACGGAACG [G9A A40C] | 0.881
21 | GUUCCGUUAGCGUAAUGGUAUCGCGUCUCCCUCCUAAGGAGAAGACUGCGGGUUCGAGUCCCGUACGGAACG [G9A A21U] | 0.693
22 | GUUCCGUUAGCGUAAUGGUAGCGCGUCUCCCUCCUAAGGAGAAGACUGCGGGUUCGAGUCCCGUACGGAACG [G9A A21G] | 1.05
23 | GUUCCGUGGGCGUAAUGGUAACGCGUCUCCCUCCUAAGGAGAAGACAGCGGGUUCGAGUCCCGUACGGAACG [U8G U47A] | 0.602
24 | GUUCCGUGGGCGUAAUGGUAACGCGUCUCCCUCCUAAGGAGAAGACUGCGGGUUCGAGUCCCGUACUGAACG [U8G G67U] | 0.583
25 | GUUCCGUUAGCGUGAUGGUCACGCGUCUCCCUCCUAAGGAGCAGACUGCGGGUUCGAGUCCCGUACGGAACG [G9A A14G A20C A42C] | ≤ 0.5
26 | GUUCCGUGGGCGUAAUGGUAACGCGUCUCCCUCCUAAGGAGAAGACUGCGGGUGCCAGUCCCGUACGGAACG [U8G U54G G56C] | ≤ 0.5
27 | GUUCCGUUAGAGUAAUGGUUACACGUCUCCCUCCUAAGGAGAAGACUGCGAGUUCGAGUCCCGUACGGAACG [G9A C11A A20U G23A G51A] | ≤ 0.5
28 | GUUCCGUUAGCGUAAUGGUAGCGCGUCUCCCUCCUAAGGAGAAGACUGCGGGUUCGAGUCCUCUACGGACCG [G9A A21G C62U G63C A70C] | 0.52
29 | GUUCCGUUAGCGUAAUGGUAACGCGUCUCCCUCCUAAGGGGAAGACUGCGGGUUCGAGUCCCGCACGGAACG [G9A A40G U64C] | 0.722
30 | GUUCCGUGGGCGUAAUGGUAACGCGUCUCCCUCCUAAGGAGAAGACUGCGGGUUCAAGUCCCGUACGGAACG [U8G G56A] | 0.568
31 | GUUCCGUUAGGGGAAUGGUAACCCGUCUCCCUCUUAAGGAGAAGACUGCGGGUUUGAGUCCCGUACGGAACG [G9A C11G U13G G23C C34U C55U] | ≤ 0.5
32 | GUUCCGUUAGCGUCAUGGUAAGGCGUCUCCCUCCUAAGGAGAAGACUGCGGGUCCGAGUCCCGUAUGGAACG [G9A A14C C22G U54C C66U] | ≤ 0.5
33 | GUUCCGUUAGCGUUAUGGUAACGCGUCUGCCUCAUAAGGAGAAGACUGCGGGUUCGAGUCCCAUACGGAACG [G9A A14U C29G C34A G63A] | ≤ 0.5
34 | GUUCCGUUAGUGUAAUGGUAACGCGUCUCCCUCCUAAGGAGAAGACUGAGGGUUCGAGUCCCGUACUGAACG [G9A C11U C49A G67U] | ≤ 0.5
35 | GUUCCGUUAGCGUAAUGGUAACGCGUCUCCCUCCUAAGGAGAAGACUGCGGGUUCGAGUCCCGUGUGGAACG [G9A A65G C66U] | 0.815
36 | GUUCCGUUAGCGUAAUGGUAACGCGUCUCCCUCCUAAGGAGACGACUGCGGGUUCGAGUCCCGUACGGAACG [G9A A43C] | 1.07
37 | GUUCCGUUAGCGUAAUGGUAACGCGUCUCCCUCCUAAGGAGAUGACUGCGGGUUCGAGUCCCGUACGGAACG [G9A A43U] | 1.08

Source: the RNAGym collection of RNA variant scans (doi:10.1126/science.aae0568)
